Reference: publication PMC6424611 (Journal of molecular biology, 2019)
pKd: −log10 of the molar value. Where no end group is shown, it is not given here. [ ]: non-standard residue; d: D form. The star is where a group is joined. Biotin = O=C1N[C@H]2[C@H](CS[C@H]2CCCCC(=O)*)N1; TTDS = NCCCOCCOCCOCCCNC(=O)CCC(=O)*; pS = N[C@@H](COP(=O)(O)O)C(=O)O

Experiments:
SYNJ2BP PDZ = target: T1, SYNJ2BP PDZ (Homo sapiens, UniProt P57105); assay: holdup assay; type: binding; conditions: fraction of PDZ depleted; ~4 μM PDZ; biotinylated RSK1_725–735; triplicates
T1 sequence (P57105 13-100 limits assumed): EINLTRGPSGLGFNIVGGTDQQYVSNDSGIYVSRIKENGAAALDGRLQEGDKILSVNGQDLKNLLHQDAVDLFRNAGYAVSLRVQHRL
Method in brief: (§1)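 Automated holdup against N-terminally biotinylated (TTDS linker) RSK1 725–735 peptides, unphosphorylated and phosphorylated, in triplicate. PDZome v2 clones were codon-optimized and expressed in E. coli, with soluble lysate adjusted to ~4 μM. BI is the PDZ fraction depleted from the fluid phase.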

ARHGEF12 PDZ = target: T2, ARHGEF12 PDZ (Homo sapiens, UniProt Q9NZN5); assay: holdup assay; type: binding; conditions: ~4 μM PDZ
T2 sequence (Q9NZN5 72-151 limits assumed): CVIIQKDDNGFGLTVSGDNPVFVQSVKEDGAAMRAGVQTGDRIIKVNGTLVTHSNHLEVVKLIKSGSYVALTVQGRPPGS
Method in brief: as §1

LAP2 PDZ = assay: holdup assay; type: binding, human; conditions: fraction of PDZ depleted; ~4 μM PDZ; biotinylated RSK1_725–735; triplicates
Method in brief: as §1

NHERF2-2 PDZ = assay: holdup assay; type: binding, human; conditions: ~4 μM PDZ
Method in brief: as §1

GORASP2 PDZ = assay: holdup assay; type: binding, human; conditions: ~4 μM PDZ
Method in brief: as §1

HTRA1 PDZ = HTRA1 PDZ (Homo sapiens, UniProt Q92743); assay: holdup assay; type: binding; conditions: ~4 μM PDZ
Method in brief: as §1

NHERF3-1 PDZ = target: T3, NHERF3-1 PDZ (Homo sapiens, UniProt Q5T2W1); assay: holdup assay; type: binding; conditions: ~4 μM PDZ
T3 sequence (Q5T2W1 9-90 limits assumed): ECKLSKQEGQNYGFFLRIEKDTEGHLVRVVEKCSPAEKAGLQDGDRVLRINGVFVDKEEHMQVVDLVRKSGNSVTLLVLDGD
Method in brief: as §1

[1] = system: human PDZ domains (PDZome); assay: holdup assay, PDZome-binding profile
Method in brief: (§2)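 Automated holdup in triplicate measured biotinylated (N-terminal TTDS linker) RSK1 725–735 peptides, unphosphorylated or phosphorylated, against E. coli-expressed PDZome v2 domains. Soluble lysate was adjusted to ~4 μM, giving 255 domains for the unphosphorylated and 252 for the phosphorylated peptide. Binding intensity (BI) is the fraction of PDZ depleted from the fluid phase. BI 0.2 was the high-confidence threshold.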

MAGI3-2 PDZ = assay: holdup assay; type: binding, human; conditions: fraction of PDZ depleted; ~4 μM PDZ; biotinylated RSK1_725–735; triplicates
Method in brief: as §2

SHANK3 PDZ = assay: holdup assay; type: binding, human; conditions: ~4 μM PDZ
Method in brief: as §1

MAGI2-2 PDZ = MAGI2-2 PDZ (Homo sapiens, UniProt Q86UL8); assay: holdup assay; type: binding; conditions: ~4 μM PDZ
Method in brief: as §1

SNTA1 PDZ = target: T4, SNTA1 PDZ (Homo sapiens, UniProt Q13424); assay: holdup assay; type: binding; conditions: ~4 μM PDZ
T4 sequence (Q13424 87-170 limits assumed): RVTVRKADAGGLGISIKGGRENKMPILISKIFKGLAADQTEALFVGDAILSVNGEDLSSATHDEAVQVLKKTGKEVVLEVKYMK
Method in brief: as §1

LIMK2 PDZ = assay: holdup assay; type: binding, human; conditions: ~4 μM PDZ
Method in brief: as §1

MAST2 PDZ = target: T5, MAST2 PDZ (Homo sapiens, UniProt Q6P0Q8); assay: holdup assay; type: binding; conditions: ~4 μM PDZ
T5 sequence (Q6P0Q8 1104-1192 limits assumed): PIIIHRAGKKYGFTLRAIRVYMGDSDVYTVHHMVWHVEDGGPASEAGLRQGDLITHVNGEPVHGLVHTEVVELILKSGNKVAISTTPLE
Method in brief: as §1

DLG4-2 PDZ = assay: holdup assay; type: binding, human; conditions: fraction of PDZ depleted; ~4 μM PDZ; biotinylated RSK1_725–735; triplicates
GRID2IP-1 PDZ = assay: holdup assay; type: binding, human; conditions: ~4 μM PDZ
Method in brief: as §1

MAGI1-2 PDZ = MAGI1-2 PDZ (Homo sapiens, UniProt Q96QZ7); assay: holdup assay; type: binding
Method in brief: as §1

MAST1 PDZ = target: T6, MAST1 PDZ (Homo sapiens, UniProt Q9Y2H9); assay: holdup assay; type: binding; conditions: ~4 μM PDZ
T6 sequence (Q9Y2H9 967-1055 limits assumed): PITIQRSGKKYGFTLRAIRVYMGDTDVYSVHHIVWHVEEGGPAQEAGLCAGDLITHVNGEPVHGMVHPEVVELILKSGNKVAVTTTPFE
Method in brief: as §1

PPP1R9A PDZ = assay: holdup assay; type: binding, human; conditions: ~4 μM PDZ
Method in brief: as §1

ARHGEF11 PDZ = assay: holdup assay; type: binding, human; conditions: ~4 μM PDZ
Method in brief: as §1

SCRIB-3 PDZ = assay: holdup assay, updated analysis; type: binding, human; conditions: weak partner; automated computational protocol
Method in brief: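 The same triplicate holdup datasets (biotinylated RSK1 725–735, unphosphorylated and phosphorylated, vs ~4 μM PDZome lysates) were re-analysed with an updated automated computational protocol. This gave alternative BI values, reported as supplemental values alongside the conventional analysis.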

PARD3B-1 PDZ = target: T7, PARD3B-1 PDZ (Homo sapiens, UniProt Q8TEW8); assay: holdup assay; type: binding; conditions: fraction of PDZ depleted; ~4 μM PDZ; biotinylated RSK1_725–735; triplicates
T7 sequence (Q8TEW8 201-289 limits assumed): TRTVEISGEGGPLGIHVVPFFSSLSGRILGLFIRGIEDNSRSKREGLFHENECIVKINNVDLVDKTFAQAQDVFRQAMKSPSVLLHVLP
Method in brief: as §2

PDZRN3-1 PDZ = target: T8, PDZRN3-1 PDZ (Homo sapiens, UniProt Q9UPQ7); assay: holdup assay; type: binding; conditions: ~4 μM PDZ
T8 sequence (Q9UPQ7 249-339 limits assumed): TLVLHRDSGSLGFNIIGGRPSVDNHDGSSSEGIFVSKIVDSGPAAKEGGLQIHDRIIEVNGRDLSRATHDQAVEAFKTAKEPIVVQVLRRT
Method in brief: as §1

LNX1 −3 PDZ = assay: holdup assay; type: binding, human; conditions: ~4 μM PDZ
Method in brief: as §1

DFNB31-3 PDZ = assay: holdup assay; type: binding, human; conditions: ~4 μM PDZ
Method in brief: as §1

[2] = fraction of PDZ depleted, biotinylated RSK1_725–735, triplicates
[3] = read-out: KD, estimated, from BI, estimated 17 μM peptide
[4] = BI threshold 0.2, compared to the unphosphorylated peptide

Chain of MAGI1-2 PDZ (Q96QZ7 472-554 limits assumed): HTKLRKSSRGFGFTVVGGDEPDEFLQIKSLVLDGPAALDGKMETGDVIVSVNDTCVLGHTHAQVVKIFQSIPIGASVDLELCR
Chain of HTRA1 PDZ (Q92743 365-467 limits assumed): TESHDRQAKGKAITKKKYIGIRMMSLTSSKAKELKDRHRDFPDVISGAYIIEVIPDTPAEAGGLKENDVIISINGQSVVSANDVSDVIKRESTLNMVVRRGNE
Chain of MAGI2-2 PDZ (Q86UL8 426-510 limits assumed): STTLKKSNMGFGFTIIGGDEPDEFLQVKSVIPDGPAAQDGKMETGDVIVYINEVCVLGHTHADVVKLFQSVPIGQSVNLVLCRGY

phosphorylated RSK1 peptide: RSK1 C-terminal PBM peptide phosphorylated at position −3; same constructs as the unphosphorylated ({Biotin-TTDS}-RRVRKLP[pS]TTL)
binding intensity (BI) (SYNJ2BP PDZ): 0.54 ± 0.03 | binding intensity (BI) (ARHGEF12 PDZ; [2]): 0.05 ± 0.05 | pKd (ARHGEF12 PDZ; [3]): < 4.00 | binding intensity (BI) (LAP2 PDZ): 0.28 ± 0.01 | binding intensity (BI) (NHERF2-2 PDZ; [2]): 0.07 ± 0.05 | pKd (NHERF2-2 PDZ; [3]): < 4.00 | binding intensity (BI) (GORASP2 PDZ; [2]): 0.19 ± 0.01 | pKd (GORASP2 PDZ; [3]): 4.16 | binding intensity (BI) (HTRA1 PDZ; [2]): 0.36 ± 0.01 | pKd (HTRA1 PDZ; [3]): 4.56 | binding intensity (BI) (NHERF3-1 PDZ; [2]): 0.03 ± 0.01 | pKd (NHERF3-1 PDZ; [3]): < 4.00 | number of detectable binders lost [1, 4]: 12 | number of new binders gained [1, 4]: 10 | average BI ([1]; PDZome profile): 0.33 | maximal BI ([1]; PDZome profile): 0.54 | binding intensity (BI) (MAGI3-2 PDZ): 0.28 ± 0.06 | binding intensity (BI) (SHANK3 PDZ; [2]): 0.07 ± 0.01 | pKd (SHANK3 PDZ; [3]): < 4.00 | binding intensity (BI) (MAGI2-2 PDZ; [2]): 0.23 ± 0.03 | pKd (MAGI2-2 PDZ; [3]): 4.27 | binding intensity (BI) (SNTA1 PDZ; [2]): 0.53 ± 0.01 | pKd (SNTA1 PDZ; [3]): 4.88 | binding intensity (BI) (LIMK2 PDZ; [2]): 0.22 ± 0.07 | pKd (LIMK2 PDZ; [3]): 4.24 | binding intensity (BI) (MAST2 PDZ; [2]): 0.23 ± 0.03 | pKd (MAST2 PDZ; [3]): 4.27 | binding intensity (BI) (DLG4-2 PDZ): 0.25 ± 0.02 | binding intensity (BI) (GRID2IP-1 PDZ; [2]): 0.24 ± 0.01 | pKd (GRID2IP-1 PDZ; [3]): 4.29 | binding intensity (BI) (MAGI1-2 PDZ; fraction of PDZ depleted, ~4 μM PDZ, biotinylated RSK1_725–735, triplicates): 0.15 ± 0.02 | down regulation of interaction by phosphorylation (MAGI1-2 PDZ; holdup, phosphorylated vs unphosphorylated): a factor of five | pKd (MAGI1-2 PDZ; read-out: KD, estimated, from BI, estimated 17 μM peptide, ~4 μM PDZ): 4.03 | binding intensity (BI) (MAST1 PDZ; [2]): 0.08 ± 0.03 | pKd (MAST1 PDZ; [3]): < 4.00 | binding intensity (BI) (PPP1R9A PDZ; [2]): 0.33 ± 0.02 | pKd (PPP1R9A PDZ; [3]): 4.50 | binding intensity (BI) (ARHGEF11 PDZ; [2]): 0.01 ± 0.02 | pKd (ARHGEF11 PDZ; [3]): < 4.00 | interaction partner by updated analysis (SCRIB-3 PDZ): new partners | binding intensity (BI) (PARD3B-1 PDZ): 0.31 ± 0.02 | binding intensity (BI) (PDZRN3-1 PDZ; [2]): 0.45 ± 0.01 | pKd (PDZRN3-1 PDZ; [3]): 4.73 | binding intensity (BI) (LNX1 −3 PDZ; [2]): 0.24 ± 0.07 | pKd (LNX1 −3 PDZ; [3]): 4.29 | binding intensity (BI) (DFNB31-3 PDZ; [2]): −0.01 ± 0.02 | pKd (DFNB31-3 PDZ; [3]): < 4.00
